Experimental data gathered from unrelated publications.
P2RY14: P2Y purinoceptor 14 (P2RY14, Homo sapiens, UniProt Q15391)
IRAK4: Interleukin-1 receptor-associated kinase 4 (IRAK4, Homo sapiens, UniProt Q9NWZ3)
CYP2D6: Cytochrome P450 2D6 (CYP2D6, Homo sapiens, UniProt P10635)

| target | observed | mode | technique | pH | IC50 [µM] | SMILES |
| --- | --- | --- | --- | --- | --- | --- |
| P2RY14 | cAMP | antagonist | – | – | 0.0458 | CC(C)OC(=O)[C@H](Cc1c[nH]c2ccccc12)NC(=O)c1cccs1 |
| ltaE (Escherichia coli, UniProt P75823) | enzyme activity | inhibitor | – | – | 1900 | NCC(=O)O |
| IRAK4 | enzyme activity | inhibitor | radiometric | – | 0.0115 | CNC(=O)c1ccccc1Nc1nc(Nc2ccnc(CO)c2)ncc1Cl |
| P2RY14 | ligand displacement in cells | – | flow cytometry | – | 2.03 | O=C(O)c1cc(-c2ccc(-n3ccnn3)cc2)cc(-n2cc(-c3ccc(C(F)(F)F)cc3)nn2)c1 |
| IRAK4 | enzyme activity | inhibitor | radiometric | – | 0.0126 | CNS(=O)(=O)c1ccccc1Nc1nc(Nc2ccc(CO)nc2)ncc1Cl |
| P2RY14 | cAMP | antagonist | – | – | 0.0106 | CC(C)OC(=O)[C@H](Cc1c[nH]c2ccccc12)NC(=O)c1ccc2ncccc2c1 |
| Histone deacetylase 3 (HDAC3, Homo sapiens, UniProt O15379) | enzyme activity | inhibitor | fluorescence | – | 0.0151 | O=C(NO)c1ccc(Cn2cnc3c(Nc4ccc(Cl)cc4)ncnc32)cc1 |
| P2RY14 | cAMP | antagonist | – | – | 0.0012 | Cc1ccc(OCC(=O)N[C@@H](Cc2c[nH]c3ccccc23)C(=O)OC(C)C)cc1 |
| CYP2D6 | enzyme activity | inhibitor | fluorescence | pH 8 | 4.23 | CN(C)C(=O)c1cc2cnc(Nc3ccc(-c4ccc5c(=O)cc(N6CCOCC6)oc5c4)cc3)nc2n1C1CCCC1 |
| IRAK4 | enzyme activity | inhibitor | radiometric | – | 0.00249 | CNC(=O)c1ccccc1Nc1nc(Nc2ccc(CO)cc2)ncc1Cl |
| P2RY14 | cAMP | antagonist | – | – | 0.0044 | CC(C)OC(=O)[C@H](Cc1c[nH]c2ccccc12)NC(=O)COc1ccccc1 |
| IRAK4 | enzyme activity | inhibitor | radiometric | – | 0.00447 | C#Cc1cnc(Nc2ccnc(CO)c2)nc1Nc1ccccc1S(C)(=O)=NC#N (stereo not shown) |
| Kinesin-like protein KIF11 (KIF11, Homo sapiens, UniProt P52732) | ATPase activity | inhibitor | – | – | > 100 | CC(C)(C)NS(=O)(=O)c1cccc(C(=O)N2CC3(CCC4(CC4)CC3)c3cc(NS(C)(=O)=O)ccc32)c1 |
| P2RY14 | ligand displacement in cells | – | flow cytometry | – | 0.0244 | O=C(O)c1cc(-c2ccc(-n3ccnn3)cc2)c2ccc(-c3ccc(C(F)(F)F)cc3)cc2c1 |
| IRAK4 | enzyme activity | inhibitor | radiometric | – | 0.00051 | C#Cc1cnc(Nc2ccc(CO)cc2)nc1Nc1ccccc1C(=O)NC |
| P2RY14 | ligand displacement in cells | – | flow cytometry | – | 0.153 | O=C(O)c1cc(-c2ccc(-n3cc(CCO)nn3)cc2)c2ccc(-c3ccc(C(F)(F)F)cc3)cc2c1 |
| P2RY14 | cAMP | antagonist | – | – | 0.0234 | O=C(N[C@@H](Cc1c[nH]c2ccccc12)C(=O)O)c1ccco1 |
| IRAK4 | enzyme activity | inhibitor | radiometric | – | 0.0264 | OCc1ccc(Nc2ncc(Cl)c(Nc3ccccc3-c3nccs3)n2)cc1 |
| P2RY14 | ligand displacement in cells | – | flow cytometry | – | 0.0491 | Cn1nccc1-c1ccc(-c2cc(C(=O)O)cc3cc(-c4ccc(C(F)(F)F)cc4)ccc23)cc1 |
| IRAK4 | enzyme activity | inhibitor | radiometric | – | 0.108 | CNC(=O)c1ccccc1Nc1nc(Nc2ccc(CO)cc2)ncc1C#N |
| TGF-beta receptor type-1 (TGFBR1, Homo sapiens, UniProt P36897) | enzyme activity | inhibitor | radiometric | – | 1.1 | c1coc(-c2n[nH]cc2-c2ccnc3ccccc23)c1 |
| P2RY14 | ligand displacement in cells | – | flow cytometry | – | 0.00369 | O=C(O)c1cc(-c2ccc(-c3c[nH]nn3)cc2)c2ccc(-c3ccc(C(F)(F)F)cc3)cc2c1 |
| IRAK4 | enzyme activity | inhibitor | radiometric | – | 0.0189 | CS(=O)(=NC#N)c1ccccc1Nc1nc(Nc2ccc(CO)nc2)ncc1Cl (stereo not shown) |
| Homeodomain-interacting protein kinase 1 (HIPK1, Homo sapiens, UniProt Q86Z02) | enzyme activity | inhibitor | – | – | 2.9 | Cn1cc(C2=C(c3cn(CCCSC(=N)N)c4ccccc34)C(=O)NC2=O)c2ccccc21 |
| CYP2D6 | enzyme activity | inhibitor | – | – | 50 | C=CCn1c(=O)c2cnc(Nc3ccc(N4CCN(C)CC4)cc3)nc2n1-c1ccc2c(n1)[C@@](O)(CC)CC2 |
